Screening data: PubChem BioAssay, several laboratories
Hits are enriched below; roughly 2.2% of the tested compounds scored in any of these assays.
SDO1 yeast rescue – growth rescue of sdo1-depleted yeast, primary screen, S. cerevisiae, bone marrow failure model | 0.21% of 140,000 active | S. cerevisiae sdo1-depleted JHY4D growth rescue, OD600 30 h; stronger effect = higher value; pdr5 snq2 efflux-pump mutant strain | AID 817, 2007 | z-score at 10 µM;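 active = z-score above 3 at both the 24 hr and the 30 hr optical density reads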
bCat KO growth – primary screen for growth suppressors in beta-catenin knockout HCT116 cells (colon tumor, human); HCT116 beta-catenin knockout viability, CellTiter-Glo, 60 h; stronger effect = lower value; viability, % at 10 µM; 1.5% of 140,000 active;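 active = viability at or under a set limit, the compound median less 4 SD, cut at about 6% in these data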
PTEN del growth – growth suppression of PTEN-null HCT116, primary screen, cell-based, CellTiter-Glo. viability, % at 10 µM. 1.2% of 140,000 active. HCT116 PTEN-null viability, 60 h; stronger effect = lower value;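 active = viability at or below a set limit, 4 SD under the median of all tested compounds, cut at about 3.7% in these data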;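 note: PTEN knockout HCT116 line with beta catenin targeted HCT116 as companion control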
Dynein transport – inhibitors of GR-EGFP nuclear translocation, primary screen, dynein cargo transport inhibitor project, imaging, high-content, 3617.4 mouse cells. 0.47% of 220,000 active. test concentration mostly 20 µM; stimulated with dexamethasone, 1 µM; stronger effect = lower value. AID 1381, 2008. z-score, hits read low;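 active = plate z-score of nuclear minus cytoplasmic receptor signal below a set negative limit, without overly bright fluorescence or cell loss, cut at about -3.5 in these data, passing the limit was not always enough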;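 note: z-score of nuclear minus cytoplasmic ring GR-EGFP intensity difference per well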
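Buffer or medium: tet-free, stripped-serum medium; reagent: dexamethasone at 1.0 µM final, 30 min; incubation: 48 h induction, 1 h compound, 30 min dex at 37 °C; measured by: formaldehyde fixation, Hoechst nuclear stain, 10x automated fluorescence imaging; read-out: nuclear-to-cytoplasmic GR-EGFP distribution per well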
Autophagy HCS – autophagy modulators in MEF cells, primary screen, imaging, high-content, MEF GFP-LC3; MEF GFP-LC3 puncta imaging; test concentration mostly 10 µM; calls only at 10 µM (by protocol); 0.98% of 190,000 active; AID 463193, 2010;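 active = percentage of spot-positive cells more than 3 SD above its plate mean, without a fluorescence outlier flag or 80% toxicity; inconclusive = no clear call, values can overlap the other calls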
Dynein inh conf – dynein cargo transport inhibitors, GR-EGFP translocation, confirmation, imaging, high-content imaging, GR-EGFP cells | calls only at 20 µM | AID 463116, 2010 | 69% of 1,000 active | 3617.4 GR-EGFP nuclear translocation imaging, dexamethasone-induced | shares compounds with Dynein transport;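 active = inhibition of receptor movement into the nucleus at or above a set limit in both runs, with normal cell brightness and cell count; inconclusive = limit reached in only one run, brightness and count normal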;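 note: dexamethasone at 1 µM final in well for 30 min; nuclear minus cytoplasmic GR-EGFP mean intensity difference in channel 2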
Of the large screens only hits and unclear results are named; the others gave an inactive call (follow-up assays come after a bar, where shown).

Fc1ccc(NC(=S)NCCN2CCOCC2)c(F)c1F	none (no result: SDO1 yeast rescue, bCat KO growth, PTEN del growth)
COc1ccc(/C=N/NC(=O)c2cccnc2)cc1CN1CCN(c2ccc(F)cc2)CC1	none (no result: SDO1 yeast rescue, bCat KO growth, PTEN del growth)
COc1ccc(C(=O)Cn2c(C)nc([N+](=O)[O-])c2Br)cc1	Dynein transport -5.8 (no result: SDO1 yeast rescue, bCat KO growth, PTEN del growth, Autophagy HCS) | Dynein inh conf active
CCOc1ccc(/C=C/[N+](=O)[O-])c2ccccc12	bCat KO growth 2.0, PTEN del growth 1.8, Dynein transport -3.9 | Dynein inh conf inactive
Cc1nc([N+](=O)[O-])c(Br)n1CC(=O)c1ccc(Cl)cc1	Dynein transport -6.5 | Dynein inh conf active
Nc1cc(=O)[nH]c(SCCNS(=O)(=O)c2ccccc2)n1	none
CC(=O)OCCCNc1cc(SCc2ccco2)c2nonc2c1[N+](=O)[O-]	bCat KO growth 2.3, PTEN del growth 3.5, Dynein transport -5.5 | Dynein inh conf active
N#CC1=C(N)C(C#N)(C#N)C(c2ccncc2)C2CN(C(=O)OCc3ccccc3)CC=C12 (centres undefined)	none | Dynein inh conf inactive
COc1ccc(C2=CC(=O)N(Nc3ccccc3)C2=O)cc1	Dynein transport -5.1 (no result: SDO1 yeast rescue, bCat KO growth, PTEN del growth) | Dynein inh conf active
Cn1c(NCc2ccccc2)nc2c1c(=O)n(Cc1ccc(Br)cc1)c(=O)n2C	none (no result: PTEN del growth)
Cc1ccc(/C=C/C(=O)NCC2COc3ccccc3O2)o1 (centres undefined)	Dynein transport -6.6 (no result: SDO1 yeast rescue, bCat KO growth, PTEN del growth) | Dynein inh conf active
Cc1ccc(-n2ncc(Br)c(Br)c2=O)cc1	Dynein transport -5.9, Autophagy HCS active (no result: SDO1 yeast rescue, bCat KO growth, PTEN del growth) | Dynein inh conf active
COc1ccc(C2C(C#N)=C(N)Oc3c2sc2nc(C)cc(C)c32)cc1 (centres undefined)	bCat KO growth 0.9, PTEN del growth 0.6, Dynein transport -3.9 | Dynein inh conf inactive
CCOC(=O)CCSc1nc(C)cc(C(F)(F)F)c1C#N	Autophagy HCS active | Dynein inh conf inactive
CC(=O)c1sc2nsc(SCCN3CCCCC3)c2c1N	none (no result: SDO1 yeast rescue, bCat KO growth, PTEN del growth, Autophagy HCS)
CCOC(=O)COc1ccc2ccccc2c1/C=C/[N+](=O)[O-]	bCat KO growth 3.3, PTEN del growth 2.6, Dynein transport -4.8 | Dynein inh conf active
COc1ccccc1NC(=O)C1=C(C)Nc2nnnn2C1c1ccccc1OC (centres undefined)	none
CCn1c(C)c(CS(=O)(=O)c2ccccc2)[nH]c1=O	Dynein transport -5.6 (no result: SDO1 yeast rescue, bCat KO growth, PTEN del growth) | Dynein inh conf active
COc1ccc(S(=O)(=O)Nc2ccccc2C(F)(F)F)cc1	none
CN(C)CCN=Cc1c(O)n(Cc2ccc3c(c2)OCO3)c(=O)c2ccccc12	none (no result: SDO1 yeast rescue, bCat KO growth, PTEN del growth)
CCOC(=O)c1nc(S(C)(=O)=O)ncc1Cl	Dynein transport -5.1 | Dynein inh conf inactive
COc1ccc(/C=c2\s/c(=C/C(=O)c3ccc(C)cc3)[nH]c2=O)cc1OC	none | Dynein inh conf inactive
CN1CCN(S(=O)(=O)c2ccc(Sc3nnnn3-c3ccccc3)c([N+](=O)[O-])c2)CC1	bCat KO growth 5.4, PTEN del growth 3.2, Dynein transport -3.5 | Dynein inh conf active
CC1CN(c2nc3c(c(=O)n(Cc4ccc(Cl)cc4)c(=O)n3C)n2C)CC(C)O1 (centres undefined)	none
COCCN(CC(=O)NC1CCCCC1)C(=O)/C=C/C(=O)c1ccc(OC)cc1O	Dynein transport -3.7 (no result: SDO1 yeast rescue, bCat KO growth, PTEN del growth) | Dynein inh conf active
Cc1ccc(NN2C(=O)C=C(c3ccc(Cl)cc3)C2=O)cc1	none
COc1ccc(C)cc1NC(=O)NNC(=O)C1CCC(C(C)(C)C)CC1 (centres undefined)	none (no result: SDO1 yeast rescue, bCat KO growth, PTEN del growth)
COc1cc(Cl)c(C)cc1NC(=O)c1cc(S(=O)(=O)N(C)C)ccc1N1CCCC1	none
COc1ccc(N=CC2=C(Nc3ccc(OC)cc3)c3c(C)nn(-c4ccccn4)c3CC2)cc1	none (no result: SDO1 yeast rescue, bCat KO growth, PTEN del growth) | Dynein inh conf inactive
CN1C(C(=O)NCc2ccc(OC(F)(F)F)cc2)CC2Cn3c(nc4cc5ccccc5cc43)C21 (centres undefined)	none (no result: SDO1 yeast rescue, bCat KO growth, PTEN del growth, Autophagy HCS)
CCC(=O)OCCNc1cc(Sc2nc3ccccc3[nH]2)c2nonc2c1[N+](=O)[O-]	bCat KO growth 1.7, PTEN del growth 1.5, Dynein transport -4.9 | Dynein inh conf inactive
Cc1ccc(-n2nnnc2CCl)cc1	Dynein transport -6.1 (no result: SDO1 yeast rescue, bCat KO growth, PTEN del growth) | Dynein inh conf active
COc1ccc(CC(=O)n2[nH]c(=O)c3ccccc3c2=O)cc1OC	none (no result: SDO1 yeast rescue, bCat KO growth, PTEN del growth, Autophagy HCS)
Cc1ccc(S(=O)(=O)C2(C(=O)O)CCCC2)cc1C	none
CC(=O)NC(CSC(CC(=O)c1ccco1)c1ccc(C)cc1)C(=O)O (centres undefined)	Dynein transport -4.3 (no result: SDO1 yeast rescue, bCat KO growth, PTEN del growth) | Dynein inh conf inactive
N#CC1=C(N)C(C#N)(C#N)[C@H](c2cccnc2)[C@H]2CN(C(=O)OCc3ccccc3)CC=C12	none
Cc1cc(C)n(CC(=O)c2ccc(Cl)cc2)n1	none (no result: SDO1 yeast rescue, bCat KO growth, PTEN del growth)
CC[n+]1c(/C=C/C=C/N(C(C)=O)c2ccccc2)sc2cc(OC)ccc21	bCat KO growth 6.0, Dynein transport -3.8, Autophagy HCS inconclusive | Dynein inh conf active
Cc1nc([N+](=O)[O-])c(Br)n1Cc1ccc(Cl)c(Cl)c1	Dynein transport -4.2 (no result: SDO1 yeast rescue, bCat KO growth, PTEN del growth) | Dynein inh conf active
CCCc1cc(-n2ccnc2)n2c(nc3ccccc32)c1C#N	none | Dynein inh conf inactive
O=C(O)CNC(=O)CC1S/C(=N/N=C2\CSC(=O)N2)NC1=O (centres undefined)	none (no result: SDO1 yeast rescue, bCat KO growth, PTEN del growth)
Cc1cc(C(=O)CSc2nnc(-c3ccco3)o2)c(C)n1CC1COc2ccccc2O1 (centres undefined)	none
Cc1nc(Br)c(Br)c(C)c1Br	none (no result: SDO1 yeast rescue, bCat KO growth, PTEN del growth, Autophagy HCS)
O=C(Cc1ccccc1)NN1C(=O)C2C(C1=O)C1C=CC2C12CC2 (centres undefined)	none
CNc1ccc(/C=C2\CSc3ccccc3C2=O)cc1[N+](=O)[O-]	Dynein transport -4 (no result: SDO1 yeast rescue, bCat KO growth, PTEN del growth) | Dynein inh conf inactive
CCN(CC)c1ccc2cc(-c3nc(-c4ccc(OC)cc4)cs3)c(=O)oc2c1	Dynein transport -5.1 (no result: Autophagy HCS) | Dynein inh conf active
COc1ccccc1-c1cc(C(F)(F)F)nc(S(=O)(=O)CCCC(=O)N2CCCCC2C)n1 (centres undefined)	Dynein transport -5.8 | Dynein inh conf inconclusive
CCCSc1cc(NCCOC(=O)CCC)c([N+](=O)[O-])c2nonc12	Dynein transport -4.9 | Dynein inh conf active
CCn1c(SCC(=O)NNC(=S)Nc2ccccc2)nnc1-c1ccc(Cl)cc1	none
CC(=O)Nc1c([N+](=O)[O-])cc(C)c(Cl)c1[N+](=O)[O-]	Dynein transport -5.8 (no result: SDO1 yeast rescue, bCat KO growth, PTEN del growth) | Dynein inh conf active
O=C(NC(c1ccccc1)c1ccccc1)c1cccc(S(=O)(=O)NCc2ccccc2)c1	none
COC(=O)c1cc(=O)n(Cc2ccc3c(c2)OCO3)c(=Nc2ccc(F)c(Cl)c2)s1	bCat KO growth 2.0, Dynein transport -3.6 | Dynein inh conf active
O=c1c(C/C=C/c2ccccc2)c(O)ccn1CCc1c[nH]c2ccccc12	none (no result: SDO1 yeast rescue, bCat KO growth, PTEN del growth)
O=C(/C=C/Sc1ccccc1)c1ccccc1	bCat KO growth 2.1, PTEN del growth 1.4, Dynein transport -3.6 | Dynein inh conf active
